Source: ChEMBL document CHEMBL1667743, “Functional in vivo imaging of cysteine cathepsin activity in murine model of inflammation” (Bioorg Med Chem, 2011)
Activity calls are given as the source filed them. The rule behind the calls is not given here.

Columns and labels:
[1] = test system: CC(C)(C)OC(=O)NCC[C@H](NC(=O)[C@H](CC1CCCCC1)NC(=O)N1CCOCC1)C(=O)NCCNC(=O)OCC1c2ccccc2-c2ccccc21; experiment: Activity at recombinant cathepsin B
Method in brief: (§1)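 Active-site-titrated (E-64) recombinant human cathepsins B, L, S and in-house cathepsin K, 10 nM final in pH 6.5 acetate/HEPES buffer with 300 mM NaCl, 0.001% Pluronic and L-cysteine; DMSO-dissolved Cy7/BHQ-3 quenched substrate 0.8–40 µM final (DMSO ≤1%); fluorescence read at 25 °C (λex 710, λem 767 nm); steady-state data fitted by non-linear least squares to Michaelis–Menten with substrate inhibition.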

[2] = test system: CC(C)(C)OC(=O)NCC[C@H](NC(=O)[C@H](CC1CCCCC1)NC(=O)N1CCOCC1)C(=O)NCCNC(=O)OCC1c2ccccc2-c2ccccc21; experiment: Ratio of Kcat/Km for recombinant cathepsin B; method in brief: as §1
[3] = molecular target: Stromelysin-1 (Homo sapiens) (UniProt P08254); experiment: Activity at MMP3
Method in brief: (§2)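 Recombinant protease (10–40 nM final) incubated with 60.0 µM probe substrate; NIR fluorescence of cleaved quenched probe measured as in the in vitro cathepsin assay (λex 710 nm, λem 767 nm).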

[4] = molecular target: Neutrophil collagenase (Homo sapiens) (UniProt P22894); experiment: Activity at MMP8; method in brief: as §2
[5] = molecular target: Matrix metalloproteinase-9 (Homo sapiens) (UniProt P14780); experiment: Activity at MMP9; method in brief: as §2
[6] = molecular target: Matrix metalloproteinase-14 (Homo sapiens) (UniProt P50281); experiment: Activity at MMP14; method in brief: as §2
[7] = test system: Mus musculus; experiment: Activity at cathepsin S in zymosan-induced inflammatory paw edema mouse model assessed as ipsi/contralateral paw fluorescent signal at 20 uM, iv after 10 mins; type: functional, organism-based
Method in brief: (§3)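 Mice given zymosan in one hind paw (n = 3); 24 h later 20 µM probe in PBS iv via tail vein (800 nmol/kg). Under 1.5–2% isoflurane, body temperature held with heating pads; tail and upper body masked; images at 10 min, 1, 3, 6, 24 h; identical ROIs over both hind paws, ipsi/contralateral ratio.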

[8] = test system: Mus musculus; experiment: Activity at cathepsin S in zymosan-induced inflammatory paw edema mouse model assessed as ipsi/contralateral paw fluorescent signal at 20 uM, iv after 180 mins; type: functional, organism-based; method in brief: as §3
[9] = test system: Mus musculus; experiment: Activity at cathepsin S in zymosan-induced inflammatory paw edema mouse model assessed as ipsi/contralateral paw fluorescent signal at 13.3 uM, iv after 24 hrs; type: functional, organism-based
[10] = test system: Mus musculus; experiment: Activity at cathepsin S in zymosan-induced inflammatory paw edema mouse model assessed as ipsi/contralateral paw fluorescent signal at 20 uM, iv in presence of Dexamethasone; type: functional, organism-based
Method in brief: (§4)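 Zymosan paw inflammation; groups n = 3. Dexamethasone 10 mg/kg oral in 0.6% methylcellulose/0.5% Tween80 1 day before zymosan, shortly after, and 1 h before probe; or E-64 10 or 30 mg/kg ip in 40% DMSO/PBS 2 days and 1 day before, shortly after zymosan, and 1 h before probe. Probe 20 µM iv (800 nmol/kg) 24 h post-zymosan; ipsi/contralateral paw fluorescence imaged.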

[11] = test system: Mus musculus; experiment: Activity at cathepsin S in zymosan-induced inflammatory paw edema mouse model assessed as ipsi/contralateral paw fluorescent signal at 20 uM, iv in presence of 10 to 30 ug/ml E-64; type: functional, organism-based; conditions: in the assay text read “10 to 30 mg/kg” for “10 to 30 ug/ml”; method in brief: as §4

Chain of Matrix metalloproteinase-9 (Homo sapiens) (P14780 whole entry): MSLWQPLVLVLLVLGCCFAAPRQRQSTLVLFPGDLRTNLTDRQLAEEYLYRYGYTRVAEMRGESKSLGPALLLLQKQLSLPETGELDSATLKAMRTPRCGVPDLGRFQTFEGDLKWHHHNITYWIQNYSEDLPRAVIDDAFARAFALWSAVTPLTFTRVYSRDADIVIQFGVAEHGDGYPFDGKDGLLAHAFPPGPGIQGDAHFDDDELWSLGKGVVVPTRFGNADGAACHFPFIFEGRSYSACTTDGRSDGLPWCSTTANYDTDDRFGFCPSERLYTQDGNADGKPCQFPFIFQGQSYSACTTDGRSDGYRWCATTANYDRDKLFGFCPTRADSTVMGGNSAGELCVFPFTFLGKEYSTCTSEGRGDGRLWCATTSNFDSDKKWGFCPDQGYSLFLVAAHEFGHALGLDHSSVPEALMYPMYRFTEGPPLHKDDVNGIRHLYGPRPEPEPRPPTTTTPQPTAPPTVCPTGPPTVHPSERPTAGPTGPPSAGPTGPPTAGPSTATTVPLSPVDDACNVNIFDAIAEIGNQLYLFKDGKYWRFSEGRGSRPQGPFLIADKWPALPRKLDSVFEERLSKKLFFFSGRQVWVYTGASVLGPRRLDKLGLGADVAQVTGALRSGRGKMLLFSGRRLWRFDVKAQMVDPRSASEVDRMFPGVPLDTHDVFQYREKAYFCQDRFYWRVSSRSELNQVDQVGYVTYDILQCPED
Chain of Neutrophil collagenase (Homo sapiens) (P22894 101-467 limits assumed): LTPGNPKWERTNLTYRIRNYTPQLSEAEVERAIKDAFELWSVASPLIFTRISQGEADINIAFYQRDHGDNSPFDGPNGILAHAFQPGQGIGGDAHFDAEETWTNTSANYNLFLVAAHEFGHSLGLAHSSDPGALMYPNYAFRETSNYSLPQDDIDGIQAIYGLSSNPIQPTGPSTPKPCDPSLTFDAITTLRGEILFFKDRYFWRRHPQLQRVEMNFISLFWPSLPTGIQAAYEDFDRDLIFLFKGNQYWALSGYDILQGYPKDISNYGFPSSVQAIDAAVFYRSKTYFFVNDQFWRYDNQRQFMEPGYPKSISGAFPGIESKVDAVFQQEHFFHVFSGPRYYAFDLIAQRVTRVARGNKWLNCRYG
Chain of Stromelysin-1 (Homo sapiens) (P08254 100-477 limits assumed): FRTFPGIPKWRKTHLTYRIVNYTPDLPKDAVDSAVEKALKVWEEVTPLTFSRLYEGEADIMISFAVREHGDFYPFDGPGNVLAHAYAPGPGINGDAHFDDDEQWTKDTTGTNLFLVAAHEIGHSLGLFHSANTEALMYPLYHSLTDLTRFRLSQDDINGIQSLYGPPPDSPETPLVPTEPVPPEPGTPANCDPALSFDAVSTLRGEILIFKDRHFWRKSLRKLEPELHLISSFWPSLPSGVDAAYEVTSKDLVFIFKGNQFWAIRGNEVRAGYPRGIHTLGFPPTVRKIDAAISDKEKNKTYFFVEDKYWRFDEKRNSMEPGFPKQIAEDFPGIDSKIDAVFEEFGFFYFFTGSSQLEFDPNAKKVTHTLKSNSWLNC

Activity [3] | Activity [4] | Activity [5] | Activity [6] | Compound | Km [1] | kcat/Km [2] | Activity [7] | Activity [8] | Activity [9] | Activity [10] | Activity [11]
 |  |  |  | Cathepsin B (Homo sapiens) (from UniProt P07858) | 3.2 mM | 332 M⁻¹ s⁻¹ |  |  |  |  | 
inactive | inactive | inactive | inactive | CCN(CC)c1ccc2nc3ccc(/N=N/c4ccc(N(C)CCCC(=O)NCCNC(=O)[C@H](CCNC(=O)CCCCCN5\C(=C/C=C/C=C/C=C/C6N(CC)c7ccc(S(=O)(=O)O)cc7C6(C)C)C(C)(C)c6cc(S(=O)(=O)[O-])ccc65)NC(=O)[C@H](CC5CCCCC5)NC(=O)N5CCOCC5)cc4)cc3[n+](-c3ccccc3)c2c1 (stereo partly specified) |  |  | Active | Active | Active | inactive | inactive
